Measurements taken from ChEMBL document CHEMBL3085640, “Synthesis and antimicrobial activity of some novel hydrazide, benzochromenone, dihydropyridine, pyrrole, thiazole and thiophene derivatives” (2013).
≈ marks a conversion by molar mass, not a printed value. Calls of active or inactive are those of the source. The calls are words filed in the database; no cut-off is given here.

Tests used:
Format in all cases: functional
[1] = tested on: Staphylococcus aureus; assay: Antibacterial activity against Staphylococcus aureus MTCC 96 assessed as growth inhibition after 24 hrs by broth microdilution method
Summary of the method: (§1)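 MIC by broth microdilution in Müller-Hinton broth. DMSO stocks are diluted in broth to give two-fold serial dilutions, and about 10^6 CFU/mL of bacteria is added per well. Sealed plates are incubated in a humid chamber at 36 °C for 24 h. The MIC is the lowest concentration showing no visible turbidity. Run only for compounds giving zones >10 mm.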

[2] = tested on: Staphylococcus aureus; assay: Antibacterial activity against Staphylococcus aureus MTCC 96 assessed as growth inhibition at 1 mg/mL after 24 hrs by […] method; settings: for zone of inhibition at 1000 µg/mL: MTCC 96, 24 h, read-out: DIZ
Summary of the method: (§2)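 Sterile filter-paper discs soaked in a 1 mg/mL DMSO solution of the compound are placed on nutrient agar seeded with about 10^6 CFU/mL of bacteria, in triplicate. Plates are incubated at 36 °C for 24 h. The read-out is the mean diameter of the inhibition zone in mm. DMSO alone serves as the control.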

[3] = tested on: Candida albicans; assay: Antifungal activity against Candida albicans assessed as growth inhibition at 1 mg/mL after 48 hrs by […] method; settings: read-out: DIZ
Summary of the method: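 Sterile filter-paper discs soaked in a 1 mg/mL DMSO solution of the compound are placed on nutrient agar seeded with about 10^4 CFU/mL of C. albicans, in triplicate. Plates are incubated at 36 °C for 48 h. The read-out is the mean diameter of the inhibition zone in mm, with a DMSO-only control.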

[4] = tested on: Escherichia coli; assay: Antibacterial activity against Escherichia coli MTCC 443 assessed as growth inhibition at 1 mg/mL after 24 hrs by […] method; settings: for zone of inhibition at 1000 µg/mL: MTCC 443, 24 h, read-out: DIZ; summary of the method: as §2
[5] = tested on: Escherichia coli; assay: Antibacterial activity against Escherichia coli MTCC 443 assessed as growth inhibition after 24 hrs by broth microdilution method; summary of the method: as §1
[6] = tested on: Candida albicans; assay: Antifungal activity against Candida albicans assessed as growth inhibition after 48 hrs by broth microdilution method
Summary of the method: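 MIC by broth microdilution in Sabouraud liquid medium. DMSO stocks are serially diluted two-fold in broth and inoculated with C. albicans. Sealed plates are incubated in a humid chamber at 36 °C for 48 h. The MIC is the lowest concentration without visible turbidity. Run only for compounds giving zones >10 mm.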

Compound | MIC ([1]; MTCC 96, 24 h) [µg/mL] | MIC ([5]; MTCC 443, 24 h) [µg/mL] | MIC [6] [µg/mL] | MIC [1] | MIC [5] | zone of inhibition at 1000 µg/mL [2] [mm] | zone of inhibition at 1000 µg/mL [3] [mm] | zone of inhibition at 1000 µg/mL [4] [mm] | growth inhibition (GI) [2] | growth inhibition (GI) [4]
C/C(=N\NC(=O)CC#N)c1cc2c(ccc3ccccc32)oc1=O | 125 (≈ 391 µM) | 125 (≈ 391 µM) | 250 (≈ 783 µM) |  |  | 21 | 11 | 23 |  | 
C/C(=N\NC(=O)/C(C#N)=N/Nc1ccc(C)cc1)c1cc2c(ccc3ccccc32)oc1=O | 125 (≈ 286 µM) | 125 (≈ 286 µM) | 125 (≈ 286 µM) |  |  | 24 | 21 | 24 |  | 
COc1ccc(OC)c(-c2c(C#N)c(O)n(/N=C(\C)c3cc4c(ccc5ccccc54)oc3=O)c(=O)c2C#N)c1 | 250 (≈ 469 µM) | 188 (≈ 352 µM) | 250 (≈ 469 µM) |  |  | 13 | 10 | 20 |  | 
C/C(=N\NC(=O)/C(C#N)=C/N(C)C)c1cc2c(ccc3ccccc32)oc1=O |  |  | 750 (≈ 2000 µM) | inactive | inactive |  | 7 |  | inactive | inactive
C/C(=N\n1c(N)c(C#N)c(-c2ccc(F)cc2)c(C#N)c1=O)c1cc2c(ccc3ccccc32)oc1=O | 125 (≈ 255 µM) | 125 (≈ 255 µM) | 375 (≈ 766 µM) |  |  | 21 | 10 | 21 |  | 
C/C(=N\NC(=O)c1c(N)sc2c1CCCC2)c1cc2c(ccc3ccccc32)oc1=O | 375 (≈ 869 µM) |  | 500 (≈ 1160 µM) |  | inactive | 5 | 9 |  |  | inactive
C/C(=N\N1C(=O)C(C#N)C=C1c1ccccc1)c1cc2c(ccc3ccccc32)oc1=O (configuration not stated) | 125 (≈ 298 µM) | 250 (≈ 596 µM) | 250 (≈ 596 µM) |  |  | 13 | 13 | 16 |  | 
CC1(C)S[C@@H]2[C@H](NC(=O)[C@H](N)c3ccccc3)C(=O)N2[C@H]1C(=O)O [AMPICILLIN] | 188 (≈ 537 µM) | 125 (≈ 358 µM) |  |  |  | 25 |  | 27 |  | 

Further molecules by falling MIC [6], results first:

MIC ([1]; MTCC 96, 24 h) [µg/mL] | MIC ([5]; MTCC 443, 24 h) [µg/mL] | MIC [6] [µg/mL] | MIC [1] | MIC [5] | Compound | zone of inhibition at 1000 µg/mL [2] [mm] | zone of inhibition at 1000 µg/mL [3] [mm] | zone of inhibition at 1000 µg/mL [4] [mm] | growth inhibition (GI) [2] | growth inhibition (GI) [4]
62.5 (≈ 132 µM) | 93.7 (≈ 197 µM) | 188 (≈ 395 µM) |  |  | C/C(=N\NC(=O)c1cc2c(ccc3ccccc32)oc1=O)c1cc2c(ccc3ccccc32)oc1=O | 27 | 20 | 28 |  | 
250 (≈ 512 µM) | 125 (≈ 256 µM) | 188 (≈ 384 µM) |  |  | C/C(=N\n1c(O)c(C#N)c(-c2cccc(O)c2)c(C#N)c1=O)c1cc2c(ccc3ccccc32)oc1=O | 12 | 19 | 24 |  | 
188 (≈ 424 µM) | 250 (≈ 566 µM) | 125 (≈ 283 µM) |  |  | C/C(=N\NC(=O)/C(C#N)=C/c1ccc(Cl)cc1)c1cc2c(ccc3ccccc32)oc1=O | 23 | 17 | 17 |  | 
375 (≈ 973 µM) | 125 (≈ 324 µM) | 125 (≈ 324 µM) |  |  | C/C(=N\n1c(N)cc(N)c(C#N)c1=O)c1cc2c(ccc3ccccc32)oc1=O | 8 | 18 | 23 |  | 
125 (≈ 306 µM) | 125 (≈ 306 µM) | 125 (≈ 306 µM) |  |  | C/C(=N\NC(=O)/C(C#N)=C/c1cccnc1)c1cc2c(ccc3ccccc32)oc1=O | 22 | 19 | 23 |  | 
125 (≈ 257 µM) | 93.7 (≈ 193 µM) | 125 (≈ 257 µM) |  |  | C/C(=N\NC(=O)c1sc(=S)n(-c2ccccc2)c1N)c1cc2c(ccc3ccccc32)oc1=O | 26 | 15 | 27 |  | 
 |  | 125 (≈ 299 µM) | inactive | inactive | C/C(=N\NC(=O)c1sc(N)c(C#N)c1N)c1cc2c(ccc3ccccc32)oc1=O |  | 20 |  | inactive | inactive
125 (≈ 235 µM) | 125 (≈ 235 µM) | 125 (≈ 235 µM) |  |  | COc1ccc(OC)c(-c2c(C#N)c(N)n(/N=C(\C)c3cc4c(ccc5ccccc54)oc3=O)c(=O)c2C#N)c1 | 23 | 18 | 23 |  | 
125 (≈ 294 µM) | 250 (≈ 588 µM) | 125 (≈ 294 µM) |  |  | C/C(=N\NC(=O)/C(C#N)=C/c1ccc(F)cc1)c1cc2c(ccc3ccccc32)oc1=O | 22 | 18 | 20 |  | 
 |  | 5.8 (≈ 16.8 µM) |  |  | Clc1ccccc1C(c1ccccc1)(c1ccccc1)n1ccnc1 [CLOTRIMAZOLE] |  | 30 |  |  | 
